According to paper PMC7867784 (Translational Lung Cancer Research, 2021):

Tested on: Japanese patients with RET-rearranged NSCLC
Assay: ALL-RET phase 1/2 trial: safety
Type: in vivo, human
Procedure, shortened: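 Adverse events were graded by NCI CTCAE v4.0, with causal relation to treatment recorded separately. Dose finding used a 3+3 de-escalation design with 3–6 patients per cohort. DLT was evaluated over the first 21-day cycle and defined as grade ≥4 thrombopenia, grade ≥3 febrile neutropenia, grade ≥4 neutropenia lasting ≥4 days, or grade ≥3 non-hematologic toxicity, with specified exceptions. Follow-up ran until January 2019.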

CCc1cc2c(cc1N1CCC(N3CCOCC3)CC1)C(C)(C)c1[nH]c3cc(C#N)ccc3c1C2=O [alectinib]
grade 4 AEs (450 mg BID): no grade 4 AEs were observed | Aspartate aminotransferase increase, any grade, number (total) (450 mg BID (N=28)): 9 | Aspartate aminotransferase increase, any grade, number [causally related] (450 mg BID (N=28)): 7 | Aspartate aminotransferase increase, any grade, percent (total) (450 mg BID (N=28)): 32.1% | Aspartate aminotransferase increase, any grade, percent [causally related] (450 mg BID (N=28)): 25.0% | Aspartate aminotransferase increase, grade 1–2, number (total) (450 mg BID (N=28)): 9 | Aspartate aminotransferase increase, grade 1–2, number [causally related] (450 mg BID (N=28)): 7 | Aspartate aminotransferase increase, grade 3, number (450 mg BID (N=28)): 0 | Aspartate aminotransferase increase, grade 4, number (450 mg BID (N=28)): 0 | Bilirubin increase, any grade, number (total) (450 mg BID (N=28)): 6 [6] | Bilirubin increase, any grade, number [causally related] (450 mg BID (N=28)): 6 [6] | Bilirubin increase, any grade, percent (450 mg BID (N=28)): 21.4% | Bilirubin increase, grade 1–2, number (total) (450 mg BID (N=28)): 5 [5] | Bilirubin increase, grade 1–2, number [causally related] (450 mg BID (N=28)): 5 [5] | Bilirubin increase, grade 3, number (total) (450 mg BID (N=28)): 1 [1] | Bilirubin increase, grade 3, number [causally related] (450 mg BID (N=28)): 1 [1] | Bilirubin increase, grade 4, number (450 mg BID (N=28)): 0 | Constipation, any grade, number [causally related] (450 mg BID (N=28)): 12 | Constipation, any grade, percent (total) (450 mg BID (N=28)): 57.1% | Constipation, any grade, percent [causally related] (450 mg BID (N=28)): 42.9% | Constipation, grade 1–2, number (total) (450 mg BID (N=28)): 16 | Constipation, grade 1–2, number [causally related] (450 mg BID (N=28)): 12 | Constipation, grade 3, number (450 mg BID (N=28)): 0 | Constipation, grade 4, number (450 mg BID (N=28)): 0 | Creatine phosphokinase increase, any grade, number (total) (450 mg BID (N=28)): 13 [13] | Creatine phosphokinase increase, any grade, number [causally related] (450 mg BID (N=28)): 13 [13] | Creatine phosphokinase increase, any grade, percent (450 mg BID (N=28)): 46.4% | Creatine phosphokinase increase, grade 1–2, number (total) (450 mg BID (N=28)): 12 [12] | Creatine phosphokinase increase, grade 1–2, number [causally related] (450 mg BID (N=28)): 12 [12] | Creatine phosphokinase increase, grade 3, number (total) (450 mg BID (N=28)): 1 [1] | Creatine phosphokinase increase, grade 3, number [causally related] (450 mg BID (N=28)): 1 [1] | Creatine phosphokinase increase, grade 4, number (450 mg BID (N=28)): 0 | Creatinine increase, any grade, number (total) (450 mg BID (N=28)): 8 [8] | Creatinine increase, any grade, number [causally related] (450 mg BID (N=28)): 8 [8] | Creatinine increase, any grade, percent (450 mg BID (N=28)): 28.6% | Creatinine increase, grade 1–2, number (total) (450 mg BID (N=28)): 8 [8] | Creatinine increase, grade 1–2, number [causally related] (450 mg BID (N=28)): 8 [8] | Creatinine increase, grade 3, number (450 mg BID (N=28)): 0 | Creatinine increase, grade 4, number (450 mg BID (N=28)): 0 | Diarrhea, any grade, number (total) (450 mg BID (N=28)): 3 | Diarrhea, any grade, number [causally related] (450 mg BID (N=28)): 2 | Diarrhea, any grade, percent (total) (450 mg BID (N=28)): 10.7% | Diarrhea, any grade, percent [causally related] (450 mg BID (N=28)): 7.1% | Diarrhea, grade 1–2, number (total) (450 mg BID (N=28)): 2 [2] | Diarrhea, grade 1–2, number [causally related] (450 mg BID (N=28)): 2 [2] | Diarrhea, grade 3, number (total) (450 mg BID (N=28)): 1 | Diarrhea, grade 3, number [causally related] (450 mg BID (N=28)): 0 | Diarrhea, grade 4, number (450 mg BID (N=28)): 0 | Hyponatraemia, any grade, number (total) (450 mg BID (N=28)): 1 [1] | Hyponatraemia, any grade, number [causally related] (450 mg BID (N=28)): 1 [1] | Hyponatraemia, any grade, percent (450 mg BID (N=28)): 3.6% | Hyponatraemia, grade 1–2, number (450 mg BID (N=28)): 0 | Hyponatraemia, grade 3, number (total) (450 mg BID (N=28)): 1 [1] | Hyponatraemia, grade 3, number [causally related] (450 mg BID (N=28)): 1 [1] | Hyponatraemia, grade 4, number (450 mg BID (N=28)): 0 | Neutropenia, any grade, number (total) (450 mg BID (N=28)): 1 [1] | Neutropenia, any grade, number [causally related] (450 mg BID (N=28)): 1 [1] | Neutropenia, any grade, percent (450 mg BID (N=28)): 3.6% | Neutropenia, grade 1–2, number (450 mg BID (N=28)): 0 | Neutropenia, grade 3, number (total) (450 mg BID (N=28)): 1 [1] | Neutropenia, grade 3, number [causally related] (450 mg BID (N=28)): 1 [1] | Neutropenia, grade 4, number (450 mg BID (N=28)): 0 | Pneumonitis, any grade, percent (total) (450 mg BID (N=28)): 3.6% | Pneumonitis, any grade, percent [causally related] (450 mg BID (N=28)): 0.0% | Pneumonitis, grade 1–2, number (450 mg BID (N=28)): 0 | Pneumonitis, grade 3, number (total) (450 mg BID (N=28)): 1 [1] | Pneumonitis, grade 3, number [causally related] (450 mg BID (N=28)): 1 [1] | Pneumonitis, grade 4, number (450 mg BID (N=28)): 0 | Constipation, any grade, number (total) (450 mg BID (N=28; phase 1 N=3, phase 2 N=25)): 16 | dose reduction due to toxicity (450 mg BID, 28 patients): no patients required a dose reduction | patients whose treatment was discontinued due to pneumonitis (450 mg BID, out of 28 patients): 1 | Alkaline phosphatase increase, any grade, number (total) (600 mg BID (N=6)): 2 [2] | Alkaline phosphatase increase, any grade, number [causally related] (600 mg BID (N=6)): 2 [2] | Alkaline phosphatase increase, any grade, percent (600 mg BID (N=6)): 33.3% | Alkaline phosphatase increase, grade 1–2, number (total) (600 mg BID (N=6)): 1[1] | Alkaline phosphatase increase, grade 1–2, number [causally related] (600 mg BID (N=6)): 1[1] | Alkaline phosphatase increase, grade 3, number (total) (600 mg BID (N=6)): 1[1] | Alkaline phosphatase increase, grade 3, number [causally related] (600 mg BID (N=6)): 1[1] | Alkaline phosphatase increase, grade 4, number (600 mg BID (N=6)): 0 | Cholangitis, any grade, number (total) (600 mg BID (N=6)): 1 [1] | Cholangitis, any grade, number [causally related] (600 mg BID (N=6)): 1 [1] | Cholangitis, any grade, percent (600 mg BID (N=6)): 16.7% | Cholangitis, grade 1–2, number (600 mg BID (N=6)): 0 | Cholangitis, grade 3, number (total) (600 mg BID (N=6)): 1 [1] | Cholangitis, grade 3, number [causally related] (600 mg BID (N=6)): 1 [1] | Cholangitis, grade 4, number (600 mg BID (N=6)): 0 | Constipation, any grade, number (total) (600 mg BID (N=6)): 4 [4]
